According to ChEMBL document CHEMBL3627671, “Novel derivatives of nitro-substituted salicylic acids: Synthesis, antimicrobial activity and cytotoxicity” (Bioorg Med Chem, 2015):
Values after ≈ are worked out from the molar mass of the structure shown.

Columns and labels:
[1] = tested on: Mycobacterium tuberculosis; test: Antimycobacterial activity against Mycobacterium tuberculosis H37Rv 331/88 after 14 days; format: functional; conditions: H37Rv 331/88, 336 h
[2] = tested on: Mycobacterium tuberculosis; test: Antimycobacterial activity against Mycobacterium tuberculosis H37Rv 331/88 after 21 days; format: functional; conditions: H37Rv 331/88, 504 h
[3] = tested on: Mycobacterium avium; test: Antimycobacterial activity against Mycobacterium avium 330/80 after 14 days; format: functional; conditions: 330/80, 336 h
[4] = tested on: Mycobacterium avium; test: Antimycobacterial activity against Mycobacterium avium 330/80 after 21 days; format: functional; conditions: 330/80, 504 h
[5] = tested on: Mycobacterium kansasii; test: Antimycobacterial activity against Mycobacterium kansasii 235/80 after 7 days; format: functional; conditions: 235/80, 168 h
In short: (§1)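 Šula's semisynthetic medium micromethod at 37 °C, read after 7, 14 and 21 days. The 1.0 McFarland suspension was diluted 10^-4. MIC determined. 6509/96 is a clinical isolate.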

[6] = tested on: Mycobacterium kansasii; test: Antimycobacterial activity against Mycobacterium kansasii 235/80 after 14 days; format: functional; conditions: 235/80, 336 h; in short: as §1
[7] = tested on: Mycobacterium kansasii; test: Antimycobacterial activity against Mycobacterium kansasii 235/80 after 21 days; format: functional; conditions: 235/80, 504 h; in short: as §1
[8] = tested on: Mycobacterium kansasii; test: Antimycobacterial activity against Mycobacterium kansasii 6509/96 after 7 days; format: functional; conditions: 6509/96, 168 h; in short: as §1
[9] = tested on: Mycobacterium kansasii; test: Antimycobacterial activity against Mycobacterium kansasii 6509/96 after 14 days; format: functional; conditions: 6509/96, 336 h; in short: as §1
[10] = tested on: Mycobacterium kansasii; test: Antimycobacterial activity against Mycobacterium kansasii 6509/96 after 21 days; format: functional; conditions: 6509/96, 504 h; in short: as §1
[11] = tested on: Staphylococcus aureus; test: Antibacterial activity against Staphylococcus aureus CCM 4516/08 after 24 hrs by microdilution broth method; format: functional; conditions: CCM 4516/08, 24 h
[12] = tested on: Staphylococcus aureus; test: Antibacterial activity against Staphylococcus aureus CCM 4516/08 after 48 hrs by microdilution broth method; format: functional; conditions: CCM 4516/08, 48 h
[13] = tested on: Staphylococcus aureus; test: Antibacterial activity against methicillin-resistant Staphylococcus aureus H 5996/08 after 24 hrs by microdilution broth method; format: functional; conditions: H 5996/08, 24 h
[14] = tested on: Staphylococcus aureus; test: Antibacterial activity against methicillin-resistant Staphylococcus aureus H 5996/08 after 48 hrs by microdilution broth method; format: functional; conditions: H 5996/08, 48 h
[15] = tested on: Staphylococcus epidermidis; test: Antibacterial activity against Staphylococcus epidermidis H 6966/08 after 24 hrs by microdilution broth method; format: functional; conditions: H 6966/08, 24 h
In short: (§2)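 Mueller-Hinton broth microdilution (modified M07-A07), pH 7.4 (±0.2). Compounds dissolved in DMSO, tested at final 500 to 0.49 µmol/L. Inoculum in sterile water matched to 0.5 McFarland. Incubated in the dark, humid atmosphere, 35 °C, read at 24 and 48 h visually and at 540 nm. MIC taken as ≥95% growth reduction (IC95) versus control.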

[16] = tested on: Staphylococcus epidermidis; test: Antibacterial activity against Staphylococcus epidermidis H 6966/08 after 48 hrs by microdilution broth method; format: functional; conditions: H 6966/08, 48 h; in short: as §2
[17] = tested on: Enterococcus sp.; test: Antibacterial activity against Enterococcus sp. J 14365/08 after 24 hrs by microdilution broth method; format: functional; conditions: J 14365/08, 24 h; in short: as §2
[18] = tested on: Enterococcus sp.; test: Antibacterial activity against Enterococcus sp. J 14365/08 after 48 hrs by microdilution broth method; format: functional; conditions: J 14365/08, 48 h; in short: as §2
[19] = tested on: Escherichia coli; test: Antibacterial activity against Escherichia coli CCM4517 after 24 hrs by microdilution broth method; format: functional; conditions: CCM4517, 24 h; in short: as §2
[20] = tested on: Escherichia coli; test: Antibacterial activity against Escherichia coli CCM4517 after 48 hrs by microdilution broth method; format: functional; conditions: CCM4517, 48 h; in short: as §2
[21] = tested on: Klebsiella pneumoniae; test: Antibacterial activity against Klebsiella pneumoniae D 11750/08 after 24 hrs by microdilution broth method; format: functional; conditions: D 11750/08, 24 h; in short: as §2
[22] = tested on: Klebsiella pneumoniae; test: Antibacterial activity against Klebsiella pneumoniae D 11750/08 after 48 hrs by microdilution broth method; format: functional; conditions: D 11750/08, 48 h; in short: as §2
[23] = tested on: Klebsiella pneumoniae; test: Antibacterial activity against ESBL-positive Klebsiella pneumoniae J 14368/08 after 24 hrs by microdilution broth method; format: functional; conditions: J 14368/08, 24 h; in short: as §2
[24] = tested on: Klebsiella pneumoniae; test: Antibacterial activity against ESBL-positive Klebsiella pneumoniae J 14368/08 after 48 hrs by microdilution broth method; format: functional; conditions: J 14368/08, 48 h; in short: as §2
[25] = tested on: Pseudomonas aeruginosa; test: Antibacterial activity against Pseudomonas aeruginosa CCM 1961 after 24 hrs by microdilution broth method; format: functional; conditions: CCM 1961, 24 h; in short: as §2
[26] = tested on: Pseudomonas aeruginosa; test: Antibacterial activity against Pseudomonas aeruginosa CCM 1961 after 48 hrs by microdilution broth method; format: functional; conditions: CCM 1961, 48 h; in short: as §2
[27] = tested on: Candida albicans; test: Antifungal activity against Candida albicans ATCC 44859 after 24 hrs by microdilution broth method; format: functional; conditions: ATCC 44859, 24 h
In short: (§3)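 CLSI M27-A3 broth microdilution in RPMI 1640 with glutamine, buffered to pH 7.0 with MOPS; DMSO diluent. Yeast inoculum 5 × 10^3 ± 0.2 CFU/mL. Moulds grown on Sabouraud agar 3–10 days before spore harvest, final inoculum 0.5-5 × 10^4 CFU/mL, checked in a Bürker chamber. Incubated dark, humid, 35 °C, read at 24 and 48 h visually and at 540 nm. MIC taken as ≥80% (yeasts) or ≥50% (filamentous) growth reduction versus control.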

[28] = tested on: Candida albicans; test: Antifungal activity against Candida albicans ATCC 44859 after 48 hrs by microdilution broth method; format: functional; conditions: ATCC 44859, 48 h; in short: as §3
[29] = tested on: Candida tropicalis; test: Antifungal activity against Candida tropicalis 156 after 24 hrs by microdilution broth method; format: functional; conditions: Candida tropicalis, 156, 24 h; in short: as §3
[30] = tested on: Candida tropicalis; test: Antifungal activity against Candida tropicalis 156 after 48 hrs by microdilution broth method; format: functional; conditions: Candida tropicalis, 156, 48 h; in short: as §3
[31] = tested on: Pichia kudriavzevii; test: Antifungal activity against Candida krusei E28 after 24 hrs by microdilution broth method; format: functional; conditions: E28, 24 h; in short: as §3
[32] = tested on: Pichia kudriavzevii; test: Antifungal activity against Candida krusei E28 after 48 hrs by microdilution broth method; format: functional; conditions: E28, 48 h; in short: as §3
[33] = tested on: Nakaseomyces glabratus; test: Antifungal activity against Candida glabrata 20/I after 24 hrs by microdilution broth method; format: functional; in short: as §3
[34] = tested on: Nakaseomyces glabratus; test: Antifungal activity against Candida glabrata 20/I after 48 hrs by microdilution broth method; format: functional; in short: as §3
[35] = tested on: Trichosporon asahii; test: Antifungal activity against Trichosporon asahii 1188 after 24 hrs by microdilution broth method; format: functional; conditions: Trichosporon asahii, 1188, 24 h; in short: as §3
[36] = tested on: Trichosporon asahii; test: Antifungal activity against Trichosporon asahii 1188 after 48 hrs by microdilution broth method; format: functional; conditions: Trichosporon asahii, 1188, 48 h; in short: as §3
[37] = tested on: Aspergillus fumigatus; test: Antifungal activity against Aspergillus fumigatus 231 after 24 hrs by microdilution broth method; format: functional; conditions: Aspergillus fumigatus, 231, 24 h; in short: as §3
[38] = tested on: Aspergillus fumigatus; test: Antifungal activity against Aspergillus fumigatus 231 after 48 hrs by microdilution broth method; format: functional; conditions: Aspergillus fumigatus, 231, 48 h; in short: as §3
[39] = tested on: Lichtheimia corymbifera; test: Antifungal activity against Absidia corymbifera 272 after 24 hrs by microdilution broth method; format: functional; conditions: Lichtheimia corymbifera, 272, 24 h; in short: as §3
[40] = tested on: Lichtheimia corymbifera; test: Antifungal activity against Absidia corymbifera 272 after 48 hrs by microdilution broth method; format: functional; conditions: Lichtheimia corymbifera, 272, 48 h; in short: as §3
[41] = tested on: Trichophyton mentagrophytes; test: Antifungal activity against Trichophyton mentagrophytes 445 after 24 hrs by microdilution broth method; format: functional; conditions: Trichophyton mentagrophytes, 445, 24 h
[42] = tested on: Trichophyton mentagrophytes; test: Antifungal activity against Trichophyton mentagrophytes 445 after 48 hrs by microdilution broth method; format: functional; conditions: Trichophyton mentagrophytes, 445, 48 h
[43] = tested on: HepG2; test: Cytotoxicity against human HepG2 cells after 24 hrs […]; format: cell-based; conditions: HepG2, 24 h
[44] = Selectivity index, ratio of CI50 for human HepG2 cells to MIC100 for Mycobacterium tuberculosis H37Rv 331/88

## O=C(Nc1ccc(Cl)c(Cl)c1)c1ccc([N+](=O)[O-])cc1O
[1]
  MIC: 4 µM (≈ 1.31 µg/mL)
[2]
  MIC: 8 µM (≈ 2.62 µg/mL)
[3]
  MIC: 32 µM (≈ 10.5 µg/mL)
[4]
  MIC: 62.5 µM (≈ 20.4 µg/mL)
[5]
  MIC: 4 µM (≈ 1.31 µg/mL)
[6]
  MIC: 8 µM (≈ 2.62 µg/mL)
[7]
  MIC: 8 µM (≈ 2.62 µg/mL)
[8]
  MIC: 8 µM (≈ 2.62 µg/mL)
[9]
  MIC: 16 µM (≈ 5.23 µg/mL)
[10]
  MIC: 16 µM (≈ 5.23 µg/mL)
[11]
  MIC: 3.9 µM (≈ 1.28 µg/mL)
[12]
  MIC: 3.9 µM (≈ 1.28 µg/mL)
[13]
  MIC: 1.95 µM (≈ 0.638 µg/mL)
[14]
  MIC: 1.95 µM (≈ 0.638 µg/mL)
[15]
  MIC: 1.95 µM (≈ 0.638 µg/mL)
[16]
  MIC: 1.95 µM (≈ 0.638 µg/mL)
[17]
  MIC: 125 µM (≈ 40.9 µg/mL)
[18]
  MIC: 500 µM (≈ 164 µg/mL)
[19]
  MIC: > 500 µM
[20]
  MIC: > 500 µM
[21]
  MIC: > 500 µM
[22]
  MIC: > 500 µM
[23]
  MIC: > 500 µM
[24]
  MIC: > 500 µM
[25]
  MIC: > 500 µM
[26]
  MIC: > 500 µM
[27]
  MIC: 62.5 µM (≈ 20.4 µg/mL)
[28]
  MIC: 62.5 µM (≈ 20.4 µg/mL)
[29]
  MIC: 125 µM (≈ 40.9 µg/mL)
[30]
  MIC: > 250 µM
[31]
  MIC: 7.81 µM (≈ 2.55 µg/mL)
[32]
  MIC: 15.6 µM (≈ 5.11 µg/mL)
[33]
  MIC: 31.2 µM (≈ 10.2 µg/mL)
[34]
  MIC: 62.5 µM (≈ 20.4 µg/mL)
[35]
  MIC: 7.81 µM (≈ 2.55 µg/mL)
[36]
  MIC: 15.6 µM (≈ 5.11 µg/mL)
[37]
  MIC: 31.2 µM (≈ 10.2 µg/mL)
[38]
  MIC: 31.2 µM (≈ 10.2 µg/mL)
[39]
  MIC: 31.2 µM (≈ 10.2 µg/mL)
[40]
  MIC: 31.2 µM (≈ 10.2 µg/mL)
[41]
  MIC: 125 µM (≈ 40.9 µg/mL)
[42]
  MIC: 125 µM (≈ 40.9 µg/mL)
[43]
  IC50: 1400 nM
[44]
  Selectivity Index: 0.175
